Measured values of several laboratories.
Compare with care: the assays were run in different laboratories.
Observed: cell growth or viability

Structure (SMILES) | cell line | test | conditions | endpoint | value
COc1ccc(CNC[C@](O)(COCc2ccc(OC)cc2)[C@@H]2CC[C@@H](C)C[C@H]2OCc2ccc(OC)cc2)cc1 | MCF7 | MTT | 30 µM, 72 h | inhibition | 101%
CCOC(=O)c1nn(-c2cccc(Cl)c2)/c(=N/N=C(\C)c2ccc(NC(=O)c3ccc(Cl)cc3)cc2)s1 | MCF7 | MTT | 1.25 µM | viability | 3.36%
CC1(C)CCC2(CC1)N[C@@H](C(=O)N[C@@H]1CC[C@@H](C(N)=O)OC1)[C@H](c1ccnc(Cl)c1F)[C@]21C(=O)Nc2cc(Cl)ccc21 | SJSA-1 | resazurin | 72 h | GI50 | 75 nM
COc1cc2c3c(n(CCCn4ccnc4)c(=O)c2cc1OC)-c1nc2c(cc1C3=O)OCO2 | AMO1 | MTS | 72 h | IC50 | 804 nM
CC(=O)Nc1ccc(/C(C)=N/N=c2\sc(C(C)=O)nn2-c2ccc(C)cc2)cc1 | MCF7 | MTT | 0.625 µM | viability | 86.4%
Cc1c(C(=O)O)ccc2c3n(nc12)[C@@H]1[C@H](C3)N(CC2CC2)[C@@]2(C(=O)Nc3cc(Cl)ccc32)[C@H]1c1cccc(Cl)c1F | A204 | resazurin | – | GI50 | 6 nM
C=CC(=O)N1CCN(c2nc(=O)n(-c3c(C)ccnc3C(C)C)c3nc(-c4c(O)cccc4F)c(F)cc23)[C@@H](C)C1 | NCI-H441 | ATP luminescence | – | IC50 | > 10000 nM
CCN1[C@@H](C(=O)NC23CCC(C(=O)O)(CC2)CC3)[C@H](c2cccc(Cl)c2F)[C@]2(C(=O)Nc3cc(Cl)ccc32)C12CCCCC2 | SJSA-1 | resazurin | 72 h | IC50 | 106 nM
C[C@@H]1CC[C@@H]([C@](C)(O)Cn2cnc3ccccc32)[C@H](OCc2ccccc2)C1 | MCF7 | MTT | 30 µM, 72 h | inhibition | 98.3%
CC(=NNC(N)=S)c1ccc(Nc2nnc(-c3ccc(Cl)cc3)c3ccccc23)cc1 | MCF7 | MTT | 0.625 µM, 24 h | viability | 4.56%
C=C(F)C(=O)N1CCN(c2nc(OC[C@@H]3CCCN3C)nc3c2CCN(c2cccc4cccc(Cl)c24)C3)C[C@@H]1CC#N | SW-620 | ATP luminescence | 3D culture | IC50 | > 1000 nM
O=C(Nc1ccccc1)Nc1ccc(Oc2nnc(-c3ccc(Cl)cc3)c3ccccc23)cc1 | MCF7 | MTT | 2.5 µM | cell death | 96.7%
CC(=O)c1nn(-c2ccccc2Cl)/c(=N/N=C(\C)c2ccc(NC(=O)c3ccccc3)cc2)s1 | MCF7 | MTT | 0.312 µM | viability | 7.5%
CC(=NNC(=S)Nc1ccccc1)c1ccc(Nc2nnc(-c3ccc(Cl)cc3)c3ccccc23)cc1 | MCF7 | MTT | 0.625 µM | cell death | 43%
CCNCCCn1c2c(c3cc(OC)c(OC)cc3c1=O)C(=O)c1cc3c(nc1-2)OCO3 | AMO1 | MTS | 72 h | IC50 | 184 nM
S=C(Nc1ccccc1)Nc1ccc(Oc2nnc(-c3ccc(Cl)cc3)c3ccccc23)cc1 | MCF7 | MTT | 5 µM | cell death | 97.3%

Structure (SMILES) | cell line | test | conditions | endpoint | value
COc1cc2c3c(n(CCCNC(C)C)c(=O)c2cc1OC)-c1nc2c(cc1C3=O)OCO2 | AMO1 | MTS | 72 h | IC50 | 317 nM
CC(=NNC(=O)c1ccccc1Cl)c1ccc(Nc2nnc(-c3ccc(Cl)cc3)c3ccccc23)cc1 | MCF7 | MTT | 0.312 µM, 24 h | viability | 99.9%
C[C@@H]1CC[C@@H]([C@@](O)(CNCc2ccccc2)COCc2ccccc2)[C@H](OCc2ccccc2)C1 | MCF7 | MTT | 30 µM, 72 h | inhibition | 96.4%
CC(=NNC(=O)c1ccccc1Br)c1ccc(Nc2nnc(-c3ccc(Cl)cc3)c3ccccc23)cc1 | MCF7 | MTT | 0.312 µM | cell death | 6.55%
COc1cc2c3c(n(CCCN4CCOCC4)c(=O)c2cc1OC)-c1nc2c(cc1C3=O)OCO2 | THP-1 | MTS | 72 h | IC50 | 1320 nM
CCOC(=O)c1nn(-c2cccc(Cl)c2)/c(=N/N=C(\C)c2ccc(NC(=O)c3ccccc3)cc2)s1 | MCF7 | MTT | 0.312 µM | viability | 6.34%
COc1ccccc1CNC[C@@](C)(O)[C@@H]1CC[C@@H](C)C[C@H]1OCc1ccccc1 | MCF7 | MTT | 30 µM, 72 h | inhibition | 98.1%
C=CC(=O)NC1CCN(c2ncc3ncnc(Nc4ccc(Oc5ccc6c(c5)ncn6C)c(C)c4)c3n2)CC1 | HCC1954 | – | – | EC50 | 5.37 µM
CC(=NNC(=O)c1ccc(N)cc1)c1ccc(Nc2nnc(-c3ccc(Cl)cc3)c3ccccc23)cc1 | MCF7 | MTT | 2.5 µM | cell death | 94.6%
COc1ccc(CNC[C@@](C)(O)[C@@H]2CC[C@@H](C)C[C@H]2OCc2ccccc2)cc1 | MCF7 | MTT | 30 µM, 72 h | inhibition | 97%
O=C(Nc1ccc(Oc2nnc(-c3ccc(Cl)cc3)c3ccccc23)cc1)c1cccc([N+](=O)[O-])c1 | MCF7 | MTT | 0.312 µM | cell death | 83%
Cc1noc2c1-c1ccccc1C(c1ccc(Cl)cc1)=N[C@H]2CC(N)=O | THP-1 | ATP luminescence | 72 h | IC50 | 377 nM
C=C(COCc1ccc(F)cc1)[C@@H]1CC[C@@H](C)C[C@H]1OCc1ccc(F)cc1 | MCF7 | MTT | 30 µM, 72 h | inhibition | 46.2%
CC(=O)c1nn(-c2ccc(C)cc2)/c(=N/N=C(\C)c2ccc(NC(=O)c3ccccc3)cc2)s1 | MCF7 | MTT | 0.312 µM | viability | 4.36%
C[C@@H]1CC[C@@H]([C@](C)(O)CNCc2ccc(F)cc2)[C@H](OCc2ccccc2)C1 | MCF7 | MTT | 30 µM, 72 h | inhibition | 73.8%
COc1cc2c3c(n(CCCNCCO)c(=O)c2cc1OC)-c1nc2c(cc1C3=O)OCO2 | THP-1 | MTS | 72 h | IC50 | 300 nM
